Data reported in ChEMBL document CHEMBL3351278, “Pyridine-3-carboxamide-6-yl-ureas as novel inhibitors of bacterial DNA gyrase: structure based design, synthesis, SAR and antimicrobial activity” (Eur J Med Chem, 2014).
Values after ≈ are worked out from the molar mass of the structure shown.

What was measured:
Enterococcus faecalis = test: Antibacterial activity against Enterococcus faecalis ATCC 29212 incubated for 24 hrs by broth microdilution method; format: functional; details: ATCC 29212, 24 h
DNA gyrase = DNA gyrase (Escherichia coli, UniProt P0AES4+P0AES6); test: Inhibition of Escherichia coli GyrB A2B2 subunits assessed reduction in DNA supercoiling activity by malachite green dye based by spectrophotometry; format: protein-complex assay
Outline: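 Inhibition was measured as loss of ATPase activity of the E. coli GyrB enzyme and reported as IC50.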

Staphylococcus aureus = test: Antibacterial activity against Staphylococcus aureus ATCC 29213 incubated for 24 hrs by broth microdilution method; format: functional; details: ATCC 29213, 24 h
Streptococcus pyogenes = test: Antibacterial activity against Streptococcus pyogenes ATCC 51339 incubated for 24 hrs by broth microdilution method; format: functional; details: ATCC 51339, 24 h
[1] = Retention time of the compound by HPLC method; format: physicochemical
Haemophilus influenzae = test: Antibacterial activity against Haemophilus influenzae ATCC 49247 incubated for 24 hrs by broth microdilution method; format: functional; details: ATCC 49247, 24 h

Structure (SMILES) | MIC (Enterococcus faecalis) | IC50 (DNA gyrase) | MIC (Staphylococcus aureus) | MIC (Streptococcus pyogenes) | Retention_time [1] | MIC (Haemophilus influenzae)
CCNC(=O)Nc1nc2cc(-c3cccnc3)cc(-c3ccccn3)c2s1 | < 0.25 µg/mL | < 0.75 µM | – | – | – | –
CCNC(=O)Nc1ccc(C(=O)Nc2cccnc2)cn1 | 256 µg/mL (≈ 897 µM) | 6 µM | > 256 µg/mL | 32 µg/mL (≈ 112 µM) | 1.25 min | > 256 µg/mL
CCNC(=O)Nc1ccc(C(=O)Nc2ccccc2)cn1 | > 16 µg/mL | 7.7 µM | > 64 µg/mL | > 16 µg/mL | 1.69 min | > 16 µg/mL
CCNC(=O)Nc1ccc(C(=O)Nc2ccccc2Cl)cn1 | > 64 µg/mL | 2.1 µM | > 64 µg/mL | > 64 µg/mL | 1.7 min | > 64 µg/mL
CCNC(=O)Nc1ccc(C(=O)Nc2ccc(Cl)cc2)cn1 | > 64 µg/mL | 3.3 µM | > 64 µg/mL | > 64 µg/mL | 1.83 min | > 64 µg/mL
CCNC(=O)Nc1ccc(C(=O)Nc2cccc(C#N)c2)cn1 | > 64 µg/mL | 3.8 µM | > 64 µg/mL | 32 µg/mL (≈ 103 µM) | 1.69 min | > 64 µg/mL
CCNC(=O)Nc1ccc(C(=O)Nc2cc(Cl)ccc2C)cn1 | > 64 µg/mL | 7.5 µM | > 64 µg/mL | > 64 µg/mL | 1.77 min | > 64 µg/mL
CCNC(=O)Nc1ccc(C(=O)Nc2ccncc2)cn1 | 64 µg/mL (≈ 224 µM) | 3.5 µM | > 64 µg/mL | 64 µg/mL (≈ 224 µM) | 1.19 min | > 64 µg/mL
CCNC(=O)Nc1ccc(C(=O)Nc2ccnc(C)c2)cn1 | > 64 µg/mL | 5.3 µM | > 64 µg/mL | > 64 µg/mL | 1.24 min | > 64 µg/mL
CCNC(=O)Nc1ccc(C(=O)Nc2cc(C(=O)OC)ccn2)cn1 | > 64 µg/mL | 14 µM | > 64 µg/mL | > 64 µg/mL | 1.66 min | > 64 µg/mL
CCNC(=O)Nc1ccc(C(=O)Nc2nccs2)cn1 | > 64 µg/mL | 0.42 µM | > 64 µg/mL | > 64 µg/mL | 1.52 min | > 64 µg/mL
CCNC(=O)Nc1ccc(C(=O)Nc2ncc(C(=O)O)s2)cn1 | > 64 µg/mL | 0.96 µM | > 64 µg/mL | > 64 µg/mL | 1.43 min | > 64 µg/mL
CCNC(=O)Nc1ccc(C(=O)NC2CCCCC2)cn1 | > 64 µg/mL | 23.1 µM | > 64 µg/mL | > 64 µg/mL | 1.67 min | > 64 µg/mL
CCNC(=O)Nc1cc(Nc2cccc(C)c2)c(C(=O)Nc2cccc(C)c2)cn1 | 0.5 µg/mL (≈ 1.24 µM) | 0.099 µM | 1 µg/mL (≈ 2.48 µM) | 32 µg/mL (≈ 79.3 µM) | 1.75 min | > 64 µg/mL
CCNC(=O)Nc1cc(Nc2cccc(C)c2)c(C(=O)Nc2nccs2)cn1 | > 64 µg/mL | 0.098 µM | > 64 µg/mL | > 64 µg/mL | 1.51 min | > 64 µg/mL
CCNC(=O)Nc1cc(N2CCN(C)CC2)c(C(=O)Nc2cccc(Cl)c2)cn1 | > 64 µg/mL | 5.14 µM | > 64 µg/mL | > 64 µg/mL | 1.36 min | > 64 µg/mL
CCNC(=O)Nc1cc(N2CCN(C)CC2)c(C(=O)Nc2cccnc2)cn1 | > 64 µg/mL | 5.66 µM | > 64 µg/mL | > 64 µg/mL | 0.27 min | > 64 µg/mL

Structure (SMILES) | MIC (Enterococcus faecalis) | IC50 (DNA gyrase) | MIC (Staphylococcus aureus) | MIC (Streptococcus pyogenes) | Retention_time [1] | MIC (Haemophilus influenzae)
CCNC(=O)Nc1cc(N2CCN(C)CC2)c(C(=O)Nc2cccc(C)c2)cn1 | > 64 µg/mL | 18 µM | > 64 µg/mL | > 64 µg/mL | 1.26 min | > 64 µg/mL
CCNC(=O)Nc1cc(N2CCN(C)CC2)c(C(=O)Nc2nccs2)cn1 | > 64 µg/mL | 33.2 µM | > 64 µg/mL | > 64 µg/mL | 1.18 min | > 64 µg/mL
CCNC(=O)Nc1cc(-n2ccnc2)c(C(=O)Nc2cccc(Cl)c2)cn1 | 32 µg/mL (≈ 83.2 µM) | 0.55 µM | > 64 µg/mL | 64 µg/mL (≈ 166 µM) | 1.44 min | > 64 µg/mL
CCNC(=O)Nc1cc(-c2cccnc2)c(C(=O)Nc2nccs2)cn1 | 64 µg/mL (≈ 174 µM) | 0.56 µM | > 64 µg/mL | 64 µg/mL (≈ 174 µM) | 1.36 min | > 64 µg/mL
CCNC(=O)Nc1cc(-c2cccnc2)c(C(=O)Nc2cccnc2)cn1 | 64 µg/mL (≈ 177 µM) | 1.13 µM | > 64 µg/mL | 64 µg/mL (≈ 177 µM) | 1.12 min | > 64 µg/mL
CCNC(=O)Nc1cc(-c2cccnc2)c(C(=O)Nc2cccc(Cl)c2)cn1 | 64 µg/mL (≈ 162 µM) | 3.02 µM | > 64 µg/mL | 64 µg/mL (≈ 162 µM) | 1.6 min | > 64 µg/mL
CCNC(=O)Nc1cc(-c2cccnc2)c(C(=O)Nc2cccc(C)c2)cn1 | 64 µg/mL (≈ 170 µM) | 7.27 µM | > 64 µg/mL | > 64 µg/mL | 1.51 min | > 64 µg/mL
CCNC(=O)Nc1cc(-c2ccccc2)c(C(=O)Nc2cccc(Cl)c2)cn1 | 4 µg/mL (≈ 10.1 µM) | 0.81 µM | > 64 µg/mL | > 64 µg/mL | 1.88 min | > 64 µg/mL
CCNC(=O)Nc1cc(NC2CCCCC2)c(C(=O)Nc2cccc(C)c2)cn1 | > 64 µg/mL | 2.12 µM | > 64 µg/mL | > 64 µg/mL | 1.7 min | > 64 µg/mL
CCNC(=O)Nc1cc(NCc2cccnc2)c(C(=O)Nc2cccnc2)cn1 | 8 µg/mL (≈ 20.4 µM) | 0.66 µM | > 64 µg/mL | 8 µg/mL (≈ 20.4 µM) | 1.23 min | > 64 µg/mL
CCNC(=O)Nc1cc(NCc2cccnc2)c(C(=O)Nc2ccccc2)cn1 | 2 µg/mL (≈ 5.12 µM) | 4.81 µM | > 64 µg/mL | 8 µg/mL (≈ 20.5 µM) | 1.3 min | > 64 µg/mL
CCNC(=O)Nc1cc(Nc2ccccc2)c(C(=O)Nc2ccc(-n3cncn3)nc2)cn1 | 0.25 µg/mL (≈ 0.564 µM) | 0.15 µM | > 16 µg/mL | > 16 µg/mL | 1.54 min | > 64 µg/mL
CCNC(=O)Nc1cc(Nc2ccccc2)c(C(=O)NCc2cccnc2)cn1 | 0.5 µg/mL (≈ 1.28 µM) | 2 µM | > 16 µg/mL | 1 µg/mL (≈ 2.56 µM) | 1.24 min | > 64 µg/mL
CCNC(=O)Nc1cc(Oc2ccccc2)c(C(=O)Nc2ccccc2)cn1 | > 16 µg/mL | 4.9 µM | > 16 µg/mL | > 16 µg/mL | 1.93 min | > 64 µg/mL
CCNC(=O)Nc1cc(Nc2cccnc2)c(C(=O)Nc2cccnc2)cn1 | 0.5 µg/mL (≈ 1.32 µM) | 0.093 µM | 8 µg/mL (≈ 21.2 µM) | 1 µg/mL (≈ 2.65 µM) | 1.38 min | > 64 µg/mL
CCNC(=O)Nc1ccc(C(=O)Nc2ccc3c(C)cc(=O)oc3c2)cn1 | > 64 µg/mL | 8.4 µM | > 64 µg/mL | > 64 µg/mL | 1.64 min | > 64 µg/mL
